Activity calls are given as the source filed them. The calls are words filed in the database; no cut-off is given here.
How the values were obtained:
[1] = target: T1, Sphingosine kinase 2 (Homo sapiens) (UniProt Q9NRA0); assay: Inhibition of recombinant human N-terminal His-tagged SphK2 (2 to 654 residues) expressed in baculovirus infected Sf21 cells at 125 uM using d-erythro-sphingosine as substrate incubated for 1 hr by ADP-Glo assay relative to control
T1 sequence (whole entry): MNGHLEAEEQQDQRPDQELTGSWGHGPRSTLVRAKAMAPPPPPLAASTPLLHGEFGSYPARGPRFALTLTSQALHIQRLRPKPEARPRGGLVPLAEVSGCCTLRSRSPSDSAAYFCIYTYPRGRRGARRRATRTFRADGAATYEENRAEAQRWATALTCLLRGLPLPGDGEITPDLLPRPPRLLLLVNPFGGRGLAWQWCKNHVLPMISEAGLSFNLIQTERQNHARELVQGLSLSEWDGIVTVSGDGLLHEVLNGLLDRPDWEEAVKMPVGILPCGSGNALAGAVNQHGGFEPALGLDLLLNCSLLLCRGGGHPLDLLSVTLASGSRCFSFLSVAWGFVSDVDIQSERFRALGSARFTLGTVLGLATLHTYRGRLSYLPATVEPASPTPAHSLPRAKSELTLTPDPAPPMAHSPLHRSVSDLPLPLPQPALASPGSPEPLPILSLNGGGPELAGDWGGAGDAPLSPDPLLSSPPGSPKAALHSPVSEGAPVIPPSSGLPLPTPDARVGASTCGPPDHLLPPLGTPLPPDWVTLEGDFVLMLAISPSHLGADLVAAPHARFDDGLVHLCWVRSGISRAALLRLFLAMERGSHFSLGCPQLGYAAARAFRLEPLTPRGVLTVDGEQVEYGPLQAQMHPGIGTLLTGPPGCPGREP

Sphingosine kinase 2 [2] = target: T2, Sphingosine kinase 2 (Homo sapiens, UniProt Q9NRA0); assay: Inhibition of recombinant human N-terminal His-tagged SphK2 (2 to 654 residues) expressed in baculovirus infected Sf21 cells using d-erythro-sphingosine as substrate incubated for 1 hr by ADP-Glo assay
T2 sequence (Q9NRA0 whole entry): T1 sequence (whole entry)

U-251 = assay: Cytotoxicity against human U-251MG cells assessed as reduction in cell viability at 125 uM incubated for 24 hrs by Hoechst 33258 and PI staining based imaging analysis; type: functional
How it was run: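 U-251 MG glioblastoma cells grown in RPMI-1640 with 10% FBS, 1 mM sodium pyruvate and 1x Pen-Strep at 37 °C, 5% CO2. Seeded at 3000 cells/well, left about 16 h, then medium replaced with fresh medium containing 125 µM compound for 24 h. Stained with Hoechst 33258 for total cells and propidium iodide for apoptotic cells. Triplicate, S.E. reported.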

Sphingosine kinase 2 [3] = target: T2, Sphingosine kinase 2; assay: Inhibition of recombinant human Flag-tagged SphK2 transfected in HEK293 cells using d-erythro-sphingosine as substrate by [gamma32P]-ATP based assay
Sphingosine kinase 1 = Sphingosine kinase 1 (Homo sapiens, UniProt Q9NYA1); assay: Inhibition of recombinant human Flag-tagged SphK1 transfected in HEK293 cells using d-erythro-sphingosine as substrate by [gamma32P]-ATP based assay
Chain of Sphingosine kinase 1 (Q9NYA1 whole entry): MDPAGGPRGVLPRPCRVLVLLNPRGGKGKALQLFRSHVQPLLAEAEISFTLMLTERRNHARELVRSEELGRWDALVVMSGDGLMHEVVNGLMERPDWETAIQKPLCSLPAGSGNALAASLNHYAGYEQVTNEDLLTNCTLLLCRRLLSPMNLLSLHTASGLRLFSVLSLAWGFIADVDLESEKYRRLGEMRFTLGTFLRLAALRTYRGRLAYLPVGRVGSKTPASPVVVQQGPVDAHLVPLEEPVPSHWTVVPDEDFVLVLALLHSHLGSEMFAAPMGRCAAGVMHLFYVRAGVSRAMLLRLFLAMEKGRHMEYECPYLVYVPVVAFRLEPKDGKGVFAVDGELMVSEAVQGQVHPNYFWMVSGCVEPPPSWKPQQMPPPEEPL

SMILES: N=C(N)N1CCC[C@H]1c1nc(-c2ccc(Cn3cc(-c4cccs4)nn3)cc2)no1
- inhibition [1]: > 50%
- IC50 (Sphingosine kinase 2 [2]): 687 nM

SMILES: N=C(N)C1(c2nc(-c3ccc(Cn4cc(C5CC5)nn4)cc3)no2)CC1
- inhibition [1]: > 50%

SMILES: COc1ccc(-c2cn(Cc3ccc(-c4noc(C[C@@H]5CCCN5C(=N)N)n4)cc3)nn2)cc1
- inhibition [1]: > 50%
- inhibition (U-251): Active

SMILES: N=C(N)N1CCC[C@H]1Cc1nc(-c2ccc(Cn3cc(-c4ccccn4)nn3)cc2)no1
- inhibition [1]: > 50%

SMILES: N=C(N)N1CCC[C@H]1c1nc(-c2ccc(Cn3cc(-c4ccccn4)nn3)cc2)no1
- inhibition [1]: > 50%

SMILES: Cn1cc(-c2cn(Cc3ccc(-c4noc(C5(C(=N)N)CC5)n4)cc3)nn2)cn1
- inhibition [1]: > 50%
- inhibition (U-251): Active

SMILES: CCCCc1cn(Cc2ccc(-c3noc([C@@H]4CCCN4C(=N)N)n3)cc2)nn1
- inhibition [1]: > 50%
- IC50 (Sphingosine kinase 2 [2]): 254 nM

SMILES: O=C(NCc1ccncc1)C12CC3CC(C1)CC(c1ccc(Cl)cc1)(C3)C2 [ABC-294640]
- inhibition at 125 µM (U-251): 50%

SMILES: COc1ccc(-c2cn(Cc3ccc(-c4noc([C@@H]5CCCN5C(=N)N)n4)cc3)nn2)cc1
- inhibition [1]: > 50%
- IC50 (Sphingosine kinase 2 [2]): 266 nM
- inhibition (U-251): Active

SMILES: N=C(N)N1CCC[C@H]1c1nc(-c2ccc(Cn3cc(-c4ccc(F)cc4)nn3)cc2)no1
- inhibition [1]: > 50%
- IC50 (Sphingosine kinase 2 [2]): 391 nM

SMILES: N=C(N)N1CCC[C@H]1Cc1nc(-c2ccc(Cn3cc(-c4ccccc4)nn3)cc2)no1
- inhibition [1]: > 50%
- inhibition (U-251): Active

SMILES: Cn1cc(-c2cn(Cc3ccc(-c4noc(C[C@@H]5CCCN5C(=N)N)n4)cc3)nn2)cn1
- inhibition [1]: > 50%

SMILES: N=C(N)N1CCC[C@H]1c1nc(-c2ccc(Cn3cc(-c4ccccc4)nn3)cc2)no1
- inhibition [1]: > 50%

SMILES: N=C(N)N1CCC[C@H]1Cc1nc(-c2ccc(Cn3cc(-c4ccc(C(F)(F)F)cc4)nn3)cc2)no1
- inhibition (U-251): Active

SMILES: Cc1ccc(S(=O)(=O)Nc2cccc(/C=N/c3ccccc3NS(=O)(=O)c3ccc(C)cc3)c2)cc1
- Ki (Sphingosine kinase 2 [3]): 6900 nM
- Ki (Sphingosine kinase 1): 27000 nM

SMILES: N=C(N)C1(c2nc(-c3ccc(Cn4cc(-c5ccccc5)nn4)cc3)no2)CC1
- inhibition [1]: > 50%
- inhibition (U-251): Active

SMILES: N=C(N)N1CCC[C@H]1c1nc(-c2ccc(Cn3cc(-c4ccc(C(F)(F)F)cc4)nn3)cc2)no1
- inhibition [1]: > 50%
- IC50 (Sphingosine kinase 2 [2]): 359 nM
- inhibition (U-251): Active

SMILES: N=C(N)N1CCC[C@H]1c1nc(-c2ccc(Cn3cc(C4CC4)nn3)cc2)no1
- inhibition [1]: > 50%
- IC50 (Sphingosine kinase 2 [2]): 248 nM

SMILES: N=C(N)N1CCC[C@H]1Cc1nc(-c2ccc(Nc3nc(-c4cccc(C(F)(F)F)c4)cs3)cc2)no1
- inhibition [1]: > 50%
- IC50 (Sphingosine kinase 2 [2]): 280 nM

From ChEMBL document CHEMBL4706570, “Structure-activity relationship studies and bioactivity evaluation of 1,2,3-triazole containing analogues as a selective sphingosine kinase-2 inhibitors” (Eur J Med Chem, 2020)
